As a reminder, the MIC is the lowest concentration found to suppress growth. By inhibition is commonly meant the drop in the measured response relative to a control, in per cent. By CC50 is commonly meant the concentration that lowers cell viability or growth by half.

SMILES strings stand for the structures. ≈ marks a conversion by molar mass, not a printed value.

Data set [1] has as its system Mycobacterium tuberculosis. As to the kind of experiment: Antimicrobial activity aagainst Mycobacterium tuberculosis ATCC 14468 in log phase by agar dilution method. The data set is classed as functional. The procedure, abridged: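 M. tuberculosis log-phase cultures were tested by agar dilution following NCCLS-type guidance, in duplicate. MIC was taken as the lowest concentration giving complete inhibition of bacterial growth.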
In general terms: In agar dilution, organisms are placed on agar that contains the substance at set levels.

The nature of data set [2]: Antimicrobial activity aagainst Mycobacterium sp. Mc2 in log phase assessed as inhibition of growth. The data set is classed as functional. A digest of the protocol:
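Agar dilution along the lines of NCCLS guidance, run in duplicate on log-phase cultures. MIC is the lowest compound concentration that gives complete inhibition of bacterial growth.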

Data set [3] can be described thus: Antimicrobial activity aagainst Mycobacterium sp. Mc2 in presence of acetate. Type of data set: functional.
Data set [4] has as its target T1, Isocitrate lyase (Mycobacterium tuberculosis) (UniProt P9WKK7).
T1 sequence (whole entry): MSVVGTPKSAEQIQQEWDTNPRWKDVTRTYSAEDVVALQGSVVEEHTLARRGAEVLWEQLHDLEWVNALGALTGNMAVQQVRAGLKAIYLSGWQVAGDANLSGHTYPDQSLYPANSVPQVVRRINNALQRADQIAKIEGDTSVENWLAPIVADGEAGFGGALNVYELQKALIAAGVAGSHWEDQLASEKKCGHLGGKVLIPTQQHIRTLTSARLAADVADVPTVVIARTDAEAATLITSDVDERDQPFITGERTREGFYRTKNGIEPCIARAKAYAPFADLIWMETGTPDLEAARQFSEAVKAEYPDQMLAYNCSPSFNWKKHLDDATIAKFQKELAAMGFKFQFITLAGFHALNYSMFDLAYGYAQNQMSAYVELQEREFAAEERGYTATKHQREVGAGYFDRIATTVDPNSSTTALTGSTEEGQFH
The data set is described as follows: Percent inhibition of Mycobacterium tuberculosis isocitrate lyase (ICL) at 100 uM. The procedure, abridged:
(§1)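 Isocitrate lyase activity was measured at 37 °C with phenylhydrazine present, reading glyoxylate-phenylhydrazone formation at 324 nm. Percent inhibition was determined at a single concentration.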

Data set [5] can be described thus: Cytotoxicity against african green monkey Vero cells after 72 hrs by MTT assay. Type of data set: cell-based. As to conditions: chlorocebus sabaeus. Background: Tetrazolium assays rely on reduction of a dye to a coloured formazan, in cell work by metabolically active cells.
For data set [6], the target named is T1, Isocitrate lyase (Mycobacterium tuberculosis). The data set is described as follows: Percent inhibition of Mycobacterium tuberculosis isocitrate lyase (ICL) at 10 uM. The procedure, abridged: as §1
Data set [7] deals with Mycobacterium tuberculosis. The data set is described as follows: Antimicrobial activity aagainst Mycobacterium tuberculosis ATCC 14468 in starved phase by agar dilution method. The data set is classed as functional. A digest of the protocol:
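Six-week nutrient-starved M. tuberculosis cells were tested by agar dilution in duplicate, following a literature procedure. MIC was taken as the lowest concentration giving complete inhibition of growth.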

As to `COc1cc(/C=N/NC(=O)c2ccc([N+](=O)[O-])o2)ccc1O`, the MIC was 41 µM (≈ 12.5 µg/mL) in data set [1], 81.9 µM (≈ 25 µg/mL) in data set [2] and 20.5 µM in data set [3].

For `O=C(O)CC[N+](=O)[O-]`, the inhibition in data set [4] worked out at 63.2%.

For the compound `O=C(N/N=C/c1cccc(Br)c1)c1ccc([N+](=O)[O-])o1`, the minimal inhibitory concentration (MIC) worked out at 18.5 µM (≈ 6.25 µg/mL) in data set [1], 37 µM (≈ 12.5 µg/mL) in data set [2] and 37 µM in data set [3].

In the case of `O=C(N/N=C/c1ccco1)c1ccc([N+](=O)[O-])o1`, the MIC in data set [1] was 25.1 µM (≈ 6.25 µg/mL); in data set [2], 50.2 µM (≈ 12.5 µg/mL); in data set [3], 25.1 µM.

On to `C/C(=N\NC(=O)c1ccc([N+](=O)[O-])o1)c1ccc(C)cc1`, for which the MIC in data set [1] came to 10.9 µM (≈ 3.13 µg/mL); in data set [2], 43.5 µM (≈ 12.5 µg/mL); in data set [3] it was 43.5 µM; in data set [7], 43.5 µM (≈ 12.5 µg/mL). For the same compound, the CC50 at 72 h in data set [5] was over 218 µM. Moreover, the inhibition in data set [6] came out at 32.5%.

Consider `O=C(N/N=C/c1ccc(Br)cc1)c1ccc([N+](=O)[O-])o1`, for which the MIC stood at 18.5 µM (≈ 6.25 µg/mL) in data set [1], 73.9 µM (≈ 25 µg/mL) in data set [2] and 37 µM in data set [3].

As for `C/C(=N\NC(=O)c1ccc([N+](=O)[O-])o1)c1ccccc1O`, the MIC in data set [1], in data set [2] and in data set [3] was over 43.2 µM each time.

Regarding `COc1ccc(/C=N/NC(=O)c2ccc([N+](=O)[O-])o2)cc1`, the MIC turned out to be 21.6 µM (≈ 6.25 µg/mL) in data set [1], 43.2 µM (≈ 12.5 µg/mL) in data set [2] and 21.6 µM in data set [3].

With `O=C(N/N=C/c1ccccc1[N+](=O)[O-])c1ccc([N+](=O)[O-])o1`, the MIC in data set [1] worked out at 10.3 µM (≈ 3.13 µg/mL); in data set [2], 10.3 µM (≈ 3.13 µg/mL); in data set [3] it was 10.3 µM; in data set [7], 41.1 µM (≈ 12.5 µg/mL). This compound registered a CC50 at 72 h in data set [5] of 206 µM. The same compound had an inhibition in data set [6] of 46.8%.

Turning to `C/C(=N\NC(=O)c1ccc([N+](=O)[O-])o1)c1ccc(Br)cc1`, the MIC is 8.88 µM (≈ 3.13 µg/mL) in data set [1], 17.8 µM (≈ 6.25 µg/mL) in data set [2], 4.43 µM in data set [3] and 17.8 µM (≈ 6.25 µg/mL) in data set [7]. The same compound came in with a CC50 at 72 h in data set [5] of over 178 µM. In data set [6], this compound returned an inhibition of 73.1%.

As to `CO[C@H]1/C=C/O[C@@]2(C)Oc3c(C)c(O)c4c(O)c(c(/C=N/N5CCN(C)CC5)c(O)c4c3C2=O)NC(=O)/C(C)=C\C=C\[C@H](C)[C@H](O)[C@@H](C)[C@@H](O)[C@@H](C)[C@H](OC(C)=O)[C@@H]1C` [RIFAMPIN], the MIC in data set [1] was 0.48 µM (≈ 0.395 µg/mL); in data set [2], 1.89 µM (≈ 1.56 µg/mL); in data set [3] it was over 15.2 µM; in data set [7] it was over 15.2 µM. For the same compound, the CC50 at 72 h in data set [5] is over 75.9 µM.

Take `O=C(N/N=C/c1ccc(Cl)cc1)c1ccc([N+](=O)[O-])o1`: the minimum inhibitory concentration (MIC) came out at 21.3 µM (≈ 6.25 µg/mL) in data set [1], 42.6 µM (≈ 12.5 µg/mL) in data set [2] and 10.7 µM in data set [3].

As to `Cc1ccc(/C=N/NC(=O)c2ccc([N+](=O)[O-])o2)cc1`, the MIC was found to be 11.4 µM (≈ 3.13 µg/mL) in data set [1], 45.7 µM (≈ 12.5 µg/mL) in data set [2], 22.9 µM in data set [3] and 91.5 µM (≈ 25 µg/mL) in data set [7]. Moreover, the cytotoxic concentration (CC50) at 72 h in data set [5] was over 229 µM. In data set [6], this compound had an inhibition of 19.8%.

As to `O=C(N/N=C/c1ccccc1C(F)(F)F)c1ccc([N+](=O)[O-])o1`, the MIC in data set [1] came out at 4.76 µM (≈ 1.56 µg/mL); in data set [2], 4.76 µM (≈ 1.56 µg/mL); in data set [3], 9.56 µM; in data set [7] it was 19.1 µM (≈ 6.25 µg/mL). The compound also displayed a CC50 at 72 h in data set [5] of over 191 µM. For the same compound, in data set [6], the inhibition is 30.1%.

Take `O=C(N/N=C/c1ccc([N+](=O)[O-])o1)c1ccc([N+](=O)[O-])o1`: the minimum inhibitory concentration (MIC) in data set [1] is 2.65 µM (≈ 0.78 µg/mL); in data set [2], 0.68 µM (≈ 0.2 µg/mL); in data set [3], 5.3 µM; in data set [7], 10.6 µM (≈ 3.13 µg/mL). This compound also gave a half-maximal cytotoxic concentration (CC50) at 72 h in data set [5] of 213 µM. Also, in data set [6], the inhibition was 86.8%.

Take `O=C(N/N=C/c1ccc([N+](=O)[O-])cc1)c1ccc([N+](=O)[O-])o1`: the figures for the MIC in data set [1], in data set [2] and in data set [3] were 20.6 µM (≈ 6.25 µg/mL), 82.2 µM (≈ 25 µg/mL) and 20.6 µM, respectively.

In the case of `O=C(N/N=C/c1ccc(O)cc1)c1ccc([N+](=O)[O-])o1`, the MIC in data set [1] was over 45.4 µM; in data set [2], over 45.4 µM; in data set [3], 45.4 µM.

Take `C/C(=N\NC(=O)c1ccc([N+](=O)[O-])o1)c1ccc([N+](=O)[O-])cc1`: the MIC is 9.84 µM (≈ 3.13 µg/mL) in data set [1], 19.6 µM (≈ 6.25 µg/mL) in data set [2], 19.6 µM in data set [3] and 19.6 µM (≈ 6.25 µg/mL) in data set [7]. In data set [5], this compound gave a CC50 at 72 h of over 197 µM. Further, the inhibition in data set [6] is 48.9%.

As to `NNC(=O)c1ccncc1` [ISONIAZID], the MIC was 0.72 µM (≈ 0.0987 µg/mL) in data set [1], 45.6 µM (≈ 6.25 µg/mL) in data set [2], over 91.1 µM in data set [3] and over 91.1 µM in data set [7]. The compound also registered a CC50 at 72 h in data set [5] of over 456 µM.

For the compound `O=C(N/N=C/c1c(Cl)cccc1Cl)c1ccc([N+](=O)[O-])o1`, the MIC turned out to be 19 µM (≈ 6.25 µg/mL) in data set [1], 76.2 µM (≈ 25 µg/mL) in data set [2] and 38.1 µM in data set [3].

With `O=C(N/N=C/c1ccccc1)c1ccc([N+](=O)[O-])o1`, the results for the MIC in data set [1], in data set [2] and in data set [3] were 48.2 µM (≈ 12.5 µg/mL), 192 µM (≈ 49.8 µg/mL) and 48.2 µM, respectively.

For the compound `O=C(N/N=C/c1ccc(F)cc1)c1ccc([N+](=O)[O-])o1`, the MIC was found to be 22.5 µM (≈ 6.25 µg/mL) in data set [1], 90.2 µM (≈ 25 µg/mL) in data set [2] and 45.1 µM in data set [3].

With `C/C(=N\NC(=O)c1ccc([N+](=O)[O-])o1)c1ccccc1`, the MIC was 11.4 µM (≈ 3.13 µg/mL) in data set [1], 45.7 µM (≈ 12.5 µg/mL) in data set [2], 45.7 µM in data set [3] and 45.7 µM (≈ 12.5 µg/mL) in data set [7]. In data set [5], this compound returned a CC50 at 72 h of over 229 µM. The compound also yielded an inhibition in data set [6] of 34.9%.

Regarding `C/C(=N\NC(=O)c1ccc([N+](=O)[O-])o1)c1ccc(F)cc1`, the MIC in data set [1] turned out to be 5.35 µM (≈ 1.56 µg/mL); in data set [2], 21.5 µM (≈ 6.25 µg/mL); in data set [3], 42.9 µM; in data set [7], 21.5 µM (≈ 6.25 µg/mL). In addition, the CC50 at 72 h in data set [5] is 215 µM. The compound further yielded an inhibition in data set [6] of 28.1%.
